Measurements from ChEMBL document CHEMBL1143929, “Synthesis and antiprotozoal activity of novel bis-benzamidino imidazo[1,2-a]pyridines and 5,6,7,8-tetrahydro-imidazo[1,2-a]pyridines” (Bioorg Med Chem, 2008).

Key:
[1] = tested on: Plasmodium falciparum; experiment: Antiprotozoal activity against Plasmodium falciparum K1; assay type: functional, organism-based
[2] = tested on: Trypanosoma brucei rhodesiense; experiment: Antiprotozoan activity against Trypanosoma brucei rhodesiense STIB900; assay type: functional, organism-based
[3] = tested on: Trypanosoma brucei rhodesiense; experiment: Antitrypanosomal activity against Trypanosoma brucei rhodesiense STIB900 infected mouse model assessed as survival at 5 mg/kg, ip after 4 days; assay type: functional; conditions: route intraperitoneal
In short: (§1)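 Acute African trypanosomiasis model in mice infected with T. b. rhodesiense STIB900. Diamidines were given intraperitoneally and prodrugs orally, dosed over 4 days. Read-outs were cures (mice surviving parasite-free for 60 days, out of 4) and average days of survival, compared against untreated infected controls.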

[4] = tested on: Trypanosoma brucei rhodesiense; experiment: Antitrypanosomal activity against Trypanosoma brucei rhodesiense STIB900 infected mouse model assessed as survival at 25 mg/kg, po after 4 days; assay type: functional; in short: as §1
[5] = tested on: L6; experiment: Cytotoxicity against rat L6 cells; assay type: cell-based
[6] = tested on: Trypanosoma brucei rhodesiense; experiment: Antitrypanosomal activity against Trypanosoma brucei rhodesiense STIB900 infected mouse model assessed as survival at 20 mg/kg, ip after 4 days; assay type: functional; conditions: route intraperitoneal; in short: as §1
[7] = Binding affinity to DNA
[8] = tested on: Trypanosoma brucei rhodesiense; experiment: Antitrypanosomal activity against Trypanosoma brucei rhodesiense STIB900 infected mouse model assessed as survival at 5 mg/kg, po after 4 days; assay type: functional; in short: as §1

N=C(N)c1ccc(-c2ccc(-c3ccc(C(=N)N)cn3)o2)cc1
IC50 [1]: 6.5 nM
IC50 [2]: 6.5 nM
Survival [3]: >54.5 days

CO/N=C(\N)c1ccc(-c2cn3cc(-c4ccc(/C(N)=N\OC)cc4)nc3c(C)c2C)cc1
IC50 [1]: 3250 nM
IC50 [2]: 7210 nM
Survival [4]: 15.5 days

CO/N=C(\N)c1ccc(-c2ccc3nc(-c4ccc(/C(N)=N\OC)cc4)cn3c2)cc1
IC50 [1]: 181 nM
IC50 [2]: 825 nM
IC50 [5]: 6900 nM
Survival [4]: 10.75 days

Cc1c(-c2ccc(C(=N)N)cc2)cn2cc(-c3ccc(C(=N)N)cc3)nc2c1C
IC50 [1]: 63 nM
IC50 [2]: 15 nM
Survival [3]: >39.5 days
IC50 [5]: 4700 nM

N=C(N)c1ccc(-c2cn3c(n2)CCC(c2ccc(C(=N)N)cc2)C3)cc1 (stereo not given)
Survival [6]: >60 days
IC50 [1]: 85 nM
IC50 [2]: 14 nM
Survival [3]: 31.25 days
IC50 [5]: 8900 nM
Kd [7]: 250 nM

CO/N=C(\N)c1ccc(-c2cn3cc(-c4ccc(/C(N)=N\OC)cc4)nc3cc2C)cc1
IC50 [1]: 880 nM
IC50 [2]: 1740 nM
IC50 [5]: 17000 nM
Survival [4]: 14.5 days

CO/N=C(\N)c1ccc(-c2cc(C)c3nc(-c4ccc(/C(N)=N\OC)cc4)cn3c2)cc1
IC50 [1]: 614 nM
IC50 [2]: 2370 nM
IC50 [5]: 9500 nM
Survival [4]: >20.25 days

Cc1cc(-c2ccc(C(=N)N)cc2)cn2cc(-c3ccc(C(=N)N)cc3)nc12
IC50 [1]: 23 nM
IC50 [2]: 38 nM
Survival [3]: 14.75 days
IC50 [5]: 7400 nM

CO/N=C(\N)c1ccc(-c2ccc(-c3ccc(/C(N)=N/OC)cn3)o2)cc1
Survival [4]: >60 days
Survival [8]: >60 days

N=C(N)c1ccc(-c2ccc3nc(-c4ccc(C(=N)N)cc4)cn3c2)cc1
Survival [6]: 22 days
IC50 [1]: 92 nM
IC50 [2]: 7.5 nM
IC50 [5]: 2500 nM
Kd [7]: 20 nM

Cc1cc2nc(-c3ccc(C(=N)N)cc3)cn2cc1-c1ccc(C(=N)N)cc1
IC50 [1]: 27 nM
IC50 [2]: 13 nM
Survival [3]: >37.25 days
IC50 [5]: 6800 nM

N=C(N)c1ccc(-c2ccc(-c3ccc(C(=N)N)cc3)o2)cc1 [FURAMIDINE]
Survival [3]: 35.5 days

CONC(=N)c1ccc(-c2ccc(-c3ccc(C(=N)NOC)cc3)o2)cc1 [PAFURAMIDINE]
Survival [4]: >60 days
